Activity calls are given as the source filed them. The calls are words filed in the database; no cut-off is given here.
Legend:
[1] = test system: Rattus norvegicus; experiment: Evaluated for number of rats ovulating in an in vivo anti-ovulatory assay at dose(25 microg); 3/4; assay type: functional, organism-based
[2] = test system: Rattus norvegicus; experiment: Evaluated for number of rats ovulating in an in vivo anti-ovulatory assay at dose(50 microg); 0/6; assay type: functional, organism-based
[3] = test system: Rattus norvegicus; experiment: Evaluated for number of rats ovulating in an in vivo anti-ovulatory assay at dose (500 microg); 8/8; assay type: functional, organism-based
[4] = test system: Rattus norvegicus; experiment: Evaluated for number of rats ovulating in an in vivo anti-ovulatory assay at dose (250 microg); 0/6; assay type: functional, organism-based
[5] = test system: Rattus norvegicus; experiment: Evaluated for number of rats ovulating in an in vivo anti-ovulatory assay at dose (100 microg); 2/9; assay type: functional, organism-based
[6] = target: T1, Gonadotropin-releasing hormone receptor (Rattus norvegicus, UniProt P30969); experiment: Competitive radioligand binding assay for rat Gonadotropin-releasing hormone receptor cells stably transfected in human HEK293
T1 sequence (P30969 whole entry): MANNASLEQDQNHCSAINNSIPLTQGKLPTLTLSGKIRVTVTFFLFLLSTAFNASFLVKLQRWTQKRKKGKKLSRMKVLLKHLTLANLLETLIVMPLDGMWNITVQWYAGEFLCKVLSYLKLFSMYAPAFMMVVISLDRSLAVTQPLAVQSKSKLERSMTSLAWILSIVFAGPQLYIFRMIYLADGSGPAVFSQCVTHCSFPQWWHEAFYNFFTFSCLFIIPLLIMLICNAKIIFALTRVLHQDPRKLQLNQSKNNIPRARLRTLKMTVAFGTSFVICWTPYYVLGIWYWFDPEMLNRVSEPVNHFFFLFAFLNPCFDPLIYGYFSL
Summary of the method: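 Membranes from HEK-293 cells stably expressing rat GnRH receptor (5% sucrose homogenate; nuclei removed at 3000g, membranes pelleted at 20000g, 4 °C), 7 µg protein in 10 mM Hepes pH 7.5, 150 mM NaCl, 0.1% BSA. Competitor at varying concentrations vs des-Gly10-[125I-Tyr5,DAla6,NMeLeu7,Pro9-NHEt]GnRH (~100 000 cpm), 90 min; PEI-coated GF/C filtration, PBS wash, γ counting. Ki by nonlinear least-squares fit; ≥3 independent experiments, mean ± SEM.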

[7] = test system: Rattus norvegicus; experiment: Evaluated for number of rats ovulating in an in vivo anti-ovulatory assay at dose (1000 microg); 3/8; assay type: functional, organism-based
[8] = test system: Rattus norvegicus; experiment: Evaluated for number of rats ovulating in an in vivo anti-ovulatory assay at dose(100 microg); 0/5; assay type: functional, organism-based
[9] = test system: Rattus norvegicus; experiment: Evaluated for number of rats ovulating in an in vivo anti-ovulatory assay at dose(50 microg); 1/4; assay type: functional, organism-based
[10] = test system: Rattus norvegicus; experiment: Evaluated for number of rats ovulating in an in vivo anti-ovulatory assay at dose (250 microg); 5/9; assay type: functional, organism-based
[11] = test system: Rattus norvegicus; experiment: Evaluated for number of rats ovulating in an in vivo anti-ovulatory assay at dose (500 microg); 4/8; assay type: functional, organism-based
[12] = test system: Rattus norvegicus; experiment: Evaluated for number of rats ovulating in an in vivo anti-ovulatory assay at dose (25 microg); 5/6; assay type: functional, organism-based
[13] = test system: Rattus norvegicus; experiment: Evaluated for number of rats ovulating in an in vivo anti-ovulatory assay at dose (100 microg); 6/11; assay type: functional, organism-based
[14] = test system: Rattus norvegicus; experiment: Evaluated for number of rats ovulating in an in vivo anti-ovulatory assay at dose(1000 microg); 7/8; assay type: functional, organism-based

CC(=O)N[C@H]1CC(=O)NCCC(=O)N[C@@H](C(=O)N[C@@H](CO)C(=O)N[C@@H](Cc2ccc(O)cc2)C(=O)N[C@H](Cc2ccc3ccccc3c2)C(=O)N[C@H](CC(C)C)C(=O)N[C@@H](CCCN=C(N)N)C(=O)N2CCC[C@H]2C(=O)N[C@H](C)C(N)=O)CNC(=O)[C@@H](Cc2ccc(Cl)cc2)NC1=O
Activity [1]: inactive
Activity [2]: Active

CC(=O)N[C@H]1CCC(=O)N[C@@H](C(=O)N[C@@H](CO)C(=O)N[C@@H](Cc2ccc(O)cc2)C(=O)N[C@H](CCCN=C(N)N)C(=O)N[C@H](CC(C)C)C(=O)N[C@@H](CCCN=C(N)N)C(=O)N2CCC[C@H]2C(=O)N[C@H](C)C(N)=O)CCCCNC(=O)[C@@H](Cc2ccc(Cl)cc2)NC1=O
Activity [3]: inactive

CC(=O)N[C@H]1CC(=O)N[C@@H](C)C(=O)N[C@@H](C(=O)N[C@@H](CO)C(=O)N[C@@H](Cc2ccc(O)cc2)C(=O)N[C@H](Cc2ccc3ccccc3c2)C(=O)N[C@H](CC(C)C)C(=O)N[C@@H](CCCN=C(N)N)C(=O)N2CCC[C@H]2C(=O)N[C@H](C)C(N)=O)CCCNC(=O)[C@@H](Cc2ccc(Cl)cc2)NC1=O
Activity [4]: Active
Activity [5]: Weak activity

CC(=O)NC1CCCNC(=O)CCNC(=O)C[C@@H](C(=O)N[C@@H](CO)C(=O)N[C@@H](Cc2ccc(O)cc2)C(=O)N[C@H](Cc2ccc3ccccc3c2)C(=O)N[C@H](CC(C)C)C(=O)NC(CCCN=C(N)N)C(=O)N2CCC[C@H]2C(=O)N[C@H](C)C(N)=O)NC(=O)[C@@H](Cc2ccc(Cl)cc2)NC1=O (stereo in doubt)
Ki [6]: 2.2 nM
Activity [7]: Weak activity

CC(=O)N[C@@H]1CC(=O)N[C@@H](C)C(=O)NCC[C@H](C(=O)N[C@@H](CO)C(=O)N[C@@H](Cc2ccc(O)cc2)C(=O)N[C@H](Cc2ccc3ccccc3c2)C(=O)N[C@@H](CC(C)C)C(=O)N[C@@H](CCCN=C(N)N)C(=O)N2CCC[C@H]2C(=O)N[C@H](C)C(N)=O)NC(=O)[C@@H](Cc2ccc(Cl)cc2)NC1=O
Ki [6]: 1.8 nM

CC(=O)N[C@@H]1CC(=O)NCCCC[C@H](C(=O)N[C@@H](CO)C(=O)N[C@@H](Cc2ccc(O)cc2)C(=O)N[C@H](Cc2ccc3ccccc3c2)C(=O)N[C@@H](CC(C)C)C(=O)N[C@@H](CCCN=C(N)N)C(=O)N2CCC[C@H]2C(=O)N[C@H](C)C(N)=O)NC(=O)[C@@H](Cc2ccc(Cl)cc2)NC1=O
Ki [6]: 0.82 nM

CC(=O)N[C@@H]1CC(=O)N[C@@H](C)C(=O)NCCC[C@H](C(=O)N[C@@H](CO)C(=O)N[C@@H](Cc2ccc(O)cc2)C(=O)N[C@H](Cc2ccc3ccccc3c2)C(=O)N[C@@H](CC(C)C)C(=O)N[C@@H](CCCN=C(N)N)C(=O)N2CCC[C@H]2C(=O)N[C@H](C)C(N)=O)NC(=O)[C@@H](Cc2ccc(Cl)cc2)NC1=O
Ki [6]: 3.3 nM

CC(=O)N[C@@H]1CCC(=O)NCC(=O)NCC[C@H](C(=O)N[C@@H](CO)C(=O)N[C@@H](Cc2ccc(O)cc2)C(=O)N[C@H](Cc2ccc3ccccc3c2)C(=O)N[C@@H](CC(C)C)C(=O)N[C@@H](CCCN=C(N)N)C(=O)N2CCC[C@H]2C(=O)N[C@H](C)C(N)=O)NC(=O)[C@@H](Cc2ccc(Cl)cc2)NC1=O
Ki [6]: 20.3 nM

CC(=O)N[C@@H]1CCC(=O)NCCCC[C@H](C(=O)N[C@@H](CO)C(=O)N[C@@H](Cc2ccc(O)cc2)C(=O)N[C@H](Cc2ccc3ccccc3c2)C(=O)N[C@@H](CC(C)C)C(=O)N[C@@H](CCCN=C(N)N)C(=O)N2CCC[C@H]2C(=O)N[C@H](C)C(N)=O)NC(=O)[C@@H](Cc2ccc(Cl)cc2)NC1=O
Ki [6]: 0.47 nM

CC(=O)N[C@H]1CCC(=O)N[C@@H](C(=O)N[C@@H](CO)C(=O)N[C@@H](Cc2ccc(O)cc2)C(=O)N[C@H](Cc2ccc3ccccc3c2)C(=O)N[C@H](CC(C)C)C(=O)N[C@@H](CCCN=C(N)N)C(=O)N2CCC[C@H]2C(=O)N[C@H](C)C(N)=O)CCCCNC(=O)[C@@H](Cc2ccc(Cl)cc2)NC1=O
Activity [8]: Active
Activity [9]: Active

CC(=O)N[C@@H]1CC(=O)NCCC(=O)NCC[C@H](C(=O)N[C@@H](CO)C(=O)N[C@@H](Cc2ccc(O)cc2)C(=O)N[C@H](Cc2ccc3ccccc3c2)C(=O)N[C@@H](CC(C)C)C(=O)N[C@@H](CCCN=C(N)N)C(=O)N2CCC[C@H]2C(=O)N[C@H](C)C(N)=O)NC(=O)[C@@H](Cc2ccc(Cl)cc2)NC1=O
Ki [6]: 0.32 nM

CC(=O)N[C@@H]1CNC(=O)C[C@H](C(=O)N[C@@H](CO)C(=O)N[C@@H](Cc2ccc(O)cc2)C(=O)N[C@H](Cc2ccc3ccccc3c2)C(=O)N[C@@H](CC(C)C)C(=O)N[C@@H](CCCN=C(N)N)C(=O)N2CCC[C@H]2C(=O)N[C@H](C)C(N)=O)NC(=O)[C@@H](Cc2ccc(Cl)cc2)NC1=O
Ki [6]: 1.7 nM

CC(=O)N[C@@H]1CC(=O)NCCC(=O)NC[C@H](C(=O)N[C@@H](CO)C(=O)N[C@@H](Cc2ccc(O)cc2)C(=O)N[C@H](Cc2ccc3ccccc3c2)C(=O)N[C@@H](CC(C)C)C(=O)N[C@@H](CCCN=C(N)N)C(=O)N2CCC[C@H]2C(=O)N[C@H](C)C(N)=O)NC(=O)[C@@H](Cc2ccc(Cl)cc2)NC1=O
Ki [6]: 0.35 nM

CC(=O)N[C@H]1CC(=O)N[C@H](C)C(=O)N[C@@H](C(=O)N[C@@H](CO)C(=O)N[C@@H](Cc2ccc(O)cc2)C(=O)N[C@H](Cc2ccc3ccccc3c2)C(=O)N[C@H](CC(C)C)C(=O)N[C@@H](CCCN=C(N)N)C(=O)N2CCC[C@H]2C(=O)N[C@H](C)C(N)=O)CCCNC(=O)[C@@H](Cc2ccc(Cl)cc2)NC1=O
Activity [10]: Weak activity
Activity [11]: Weak activity

CC(=O)N[C@H]1CC(=O)NCCCC(=O)N[C@@H](C(=O)N[C@@H](CO)C(=O)N[C@@H](Cc2ccc(O)cc2)C(=O)N[C@H](Cc2ccc3ccccc3c2)C(=O)N[C@H](CC(C)C)C(=O)N[C@@H](CCCN=C(N)N)C(=O)N2CCC[C@H]2C(=O)N[C@H](C)C(N)=O)CNC(=O)[C@@H](Cc2ccc(Cl)cc2)NC1=O
Activity [12]: inactive
Activity [13]: Weak activity

CC(=O)N[C@@H]1CC(=O)NCCCC(=O)NC[C@H](C(=O)N[C@@H](CO)C(=O)N[C@@H](Cc2ccc(O)cc2)C(=O)N[C@H](Cc2ccc3ccccc3c2)C(=O)N[C@@H](CC(C)C)C(=O)N[C@@H](CCCN=C(N)N)C(=O)N2CCC[C@H]2C(=O)N[C@H](C)C(N)=O)NC(=O)[C@@H](Cc2ccc(Cl)cc2)NC1=O
Ki [6]: 0.18 nM

CC(=O)N[C@@H]1CC(=O)N[C@H](C)C(=O)NCCC[C@H](C(=O)N[C@@H](CO)C(=O)N[C@@H](Cc2ccc(O)cc2)C(=O)N[C@H](Cc2ccc3ccccc3c2)C(=O)N[C@@H](CC(C)C)C(=O)N[C@@H](CCCN=C(N)N)C(=O)N2CCC[C@H]2C(=O)N[C@H](C)C(N)=O)NC(=O)[C@@H](Cc2ccc(Cl)cc2)NC1=O
Ki [6]: 2.4 nM

CC(=O)N[C@@H]1CC(=O)NCC(=O)NCCCC[C@H](C(=O)N[C@@H](CO)C(=O)N[C@@H](Cc2ccc(O)cc2)C(=O)N[C@H](Cc2ccc3ccccc3c2)C(=O)N[C@@H](CC(C)C)C(=O)N[C@@H](CCCN=C(N)N)C(=O)N2CCC[C@H]2C(=O)N[C@H](C)C(N)=O)NC(=O)[C@@H](Cc2ccc(Cl)cc2)NC1=O
Ki [6]: 0.14 nM

CC(=O)N[C@@H]1CCC(=O)NCCC(=O)NCCCC[C@H](C(=O)N[C@@H](CO)C(=O)N[C@@H](Cc2ccc(O)cc2)C(=O)N[C@H](Cc2ccc3ccccc3c2)C(=O)N[C@@H](CC(C)C)C(=O)N[C@@H](CCCN=C(N)N)C(=O)N2CCC[C@H]2C(=O)N[C@H](C)C(N)=O)NC(=O)[C@@H](Cc2ccc(Cl)cc2)NC1=O
Ki [6]: 2.2 nM

CC(=O)N[C@@H]1CCC(=O)NCC(=O)NCCC[C@H](C(=O)N[C@@H](CO)C(=O)N[C@@H](Cc2ccc(O)cc2)C(=O)N[C@H](Cc2ccc3ccccc3c2)C(=O)N[C@@H](CC(C)C)C(=O)N[C@@H](CCCN=C(N)N)C(=O)N2CCC[C@H]2C(=O)N[C@H](C)C(N)=O)NC(=O)[C@@H](Cc2ccc(Cl)cc2)NC1=O
Ki [6]: 4.2 nM

CC(=O)N[C@H]1CC(=O)N[C@H](C(=O)N[C@@H](CO)C(=O)N[C@@H](Cc2ccc(O)cc2)C(=O)N[C@H](Cc2ccc3ccccc3c2)C(=O)N[C@H](CC(C)C)C(=O)N[C@@H](CCCN=C(N)N)C(=O)N2CCC[C@H]2C(=O)N[C@H](C)C(N)=O)CNC(=O)[C@@H](Cc2ccc(Cl)cc2)NC1=O
Activity [14]: inactive

CC(=O)N[C@@H]1CCC(=O)NCC[C@H](C(=O)N[C@@H](CO)C(=O)N[C@@H](Cc2ccc(O)cc2)C(=O)N[C@H](Cc2ccc3ccccc3c2)C(=O)N[C@@H](CC(C)C)C(=O)N[C@@H](CCCN=C(N)N)C(=O)N2CCC[C@H]2C(=O)N[C@H](C)C(N)=O)NC(=O)[C@@H](Cc2ccc(Cl)cc2)NC1=O
Ki [6]: 0.31 nM

Reference: ChEMBL document CHEMBL1132958, “Design of monocyclic (1-3) and dicyclic (1-3/4-10) gonadotropin releasing hormone (GnRH) antagonists” (J Med Chem, 2000)
